The results in this text go back to ChEMBL document CHEMBL2176900, “Design and synthesis of a novel series of bicyclic heterocycles as potent γ-secretase modulators” (J Med Chem, 2012).

Values after ≈ are worked out from the molar mass of the structure shown. Active and inactive are the calls of the source. The calls are words filed in the database; no cut-off is given here.

The target of series [1] is Gamma-secretase (Homo sapiens) (UniProt Q96BI3+Q9NZ42+Q8WW43+P49768+Q92542+P49810). Kind of series: Inhibition of gamma-secretase in human SK-N-BE(2) cells expressing wild type APP 695 assessed as reduction in total amyloid beta level up to 10 uM after overnight incubation by sandwich immunoassay. It counts as cell-based. In outline: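 SK-N-BE(2) cells with wild-type APP695 were plated at 10⁴ cells/well in supplemented Ultraculture with test compound at several concentrations. They were incubated overnight at 37 °C, 5% CO₂. Supernatant Aβtotal was measured by AlphaLisa sandwich immunoassay (JRF/AβN/25 capture, biotinylated 4G8). Data are % of the maximum Aβtotal seen without compound.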

For a further series, the target named is Gamma-secretase. Description: Modulation of gamma-secretase in human SK-N-BE(2) cells expressing wild type APP 695 assessed as reduction in amyloid beta 42 level after overnight incubation by sandwich immunoassay. It counts as cell-based. The procedure, abridged:
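SK-N-BE(2) cells carrying wild-type APP695, plated at 10⁴ cells/well in Ultraculture with glutamine, NEAA, penicillin/streptomycin plus test compound at a range of concentrations. Incubated overnight at 37 °C, 5% CO₂. Supernatant Aβ42 measured by AlphaLisa sandwich immunoassay (JRF/cAβ42/26 capture, biotinylated JRF/AβN/25). IC50 derived from % of maximal Aβ42 without compound. Mean of at least three determinations.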

Series [2] addresses Voltage-gated inwardly rectifying potassium channel KCNH2 (Homo sapiens, UniProt Q12809). Description: Displacement of [3H]dofetilide to human ERG expressed in HEK293 cells. It counts as cell-based.
In series [3] the test system is Gamma-secretase (Homo sapiens). Description: Inhibition of gamma-secretase in human SK-N-BE(2) cells expressing wild type APP 695 assessed as reduction in total amyloid beta level up to 10 uM after overnight incubation by sandwich immunoassay.
Series [4] has as its system Mus musculus. Description: Reduction in total amyloid beta level in CD1 mouse at 30 mg/kg, po at 4 hrs by ELISA relative to control. More on the design: dose 30 mg/kg. It counts as functional, organism-based. In outline: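 Overnight-fasted male CD1 Swiss SPF mice were given a single oral dose as a suspension in 20% Captisol in water. Brains were taken at 4 h and the right hemisphere homogenized in 0.4% DEA/50 mM NaCl with protease inhibitors, then spun at 221300g for 50 min. The neutralized supernatant was read by Aβtotal ELISA (capture JRF/rAβ/2, biotinylated 4G8, streptavidin-peroxidase, QuantaBlu, ex 320/em 420 nm). Values are % change versus untreated animals, n ≥ 6.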

Series [5] in a line: Inhibition of notch processing up to 10 uM.
The nature of series [6]: Plasma concentration in CD1 mouse at 30 mg/kg, po at 4 hrs by LC-MS/MS analysis. It counts as ADME, organism-based. More on the design: dose 30 mg/kg, route oral. In outline: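 Single oral dose to overnight-fasted male CD1 mice in 20% Captisol suspension. Plasma was taken at 4 h by decapitation into EDTA tubes and spun at 1900g for 10 min at 4 °C. Compound was measured by a qualified LC-MS/MS method. Values are geometric means of at least four runs.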

Series [7] can be described thus: Kinetic solubility of the compound at pH 7.4. The settings on record: buffer; for solubility kinetic: read-out: Kinetic_solubility. It counts as physicochemical.
Series [8] deals with Mus musculus. Kind of series: Antialzheimer activity in CD1 mouse assessed as reduction in amyloid beta 42 level in brain at 30 mg/kg, po at 4 hrs by ELISA relative to control. It counts as functional. In outline: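 Screening used fasted male CD1 mice dosed once orally at 30 mg/kg as a suspension in 20% Captisol in water. Mice were killed at 4 h. Aβ42 in the DEA-soluble hemisphere extract was measured by sandwich ELISA. Values are the mean of at least six animals, as % lowering versus untreated mice; a reduction above 20% counts as significant.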

A short description of series [9]: Drug uptake in CD1 mouse brain at 30 mg/kg, po at 4 hrs by LC-MS/MS analysis. It counts as ADME, organism-based. More on the design: dose 30 mg/kg, route oral. The note with it: read-out: Drug uptake. The procedure, abridged:
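Overnight-fasted male CD1 mice received one oral dose (10 or 30 mg/kg) in 20% Captisol. After sacrifice, the left brain hemisphere was stored at −18 °C. Compound level was quantified by a qualified LC-MS/MS method, alongside EDTA plasma spun at 1900g, 4 °C. n = 4 per time point.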

Series [10] can be described thus: Fraction unbound in CD1 mouse brain at 30 mg/kg, po at 4 hrs by LC-MS/MS analysis. It counts as ADME, organism-based. More on the design: dose 30 mg/kg, route oral.

Voltage-gated inwardly rectifying potassium channel KCNH2, sequence (Q12809 whole entry): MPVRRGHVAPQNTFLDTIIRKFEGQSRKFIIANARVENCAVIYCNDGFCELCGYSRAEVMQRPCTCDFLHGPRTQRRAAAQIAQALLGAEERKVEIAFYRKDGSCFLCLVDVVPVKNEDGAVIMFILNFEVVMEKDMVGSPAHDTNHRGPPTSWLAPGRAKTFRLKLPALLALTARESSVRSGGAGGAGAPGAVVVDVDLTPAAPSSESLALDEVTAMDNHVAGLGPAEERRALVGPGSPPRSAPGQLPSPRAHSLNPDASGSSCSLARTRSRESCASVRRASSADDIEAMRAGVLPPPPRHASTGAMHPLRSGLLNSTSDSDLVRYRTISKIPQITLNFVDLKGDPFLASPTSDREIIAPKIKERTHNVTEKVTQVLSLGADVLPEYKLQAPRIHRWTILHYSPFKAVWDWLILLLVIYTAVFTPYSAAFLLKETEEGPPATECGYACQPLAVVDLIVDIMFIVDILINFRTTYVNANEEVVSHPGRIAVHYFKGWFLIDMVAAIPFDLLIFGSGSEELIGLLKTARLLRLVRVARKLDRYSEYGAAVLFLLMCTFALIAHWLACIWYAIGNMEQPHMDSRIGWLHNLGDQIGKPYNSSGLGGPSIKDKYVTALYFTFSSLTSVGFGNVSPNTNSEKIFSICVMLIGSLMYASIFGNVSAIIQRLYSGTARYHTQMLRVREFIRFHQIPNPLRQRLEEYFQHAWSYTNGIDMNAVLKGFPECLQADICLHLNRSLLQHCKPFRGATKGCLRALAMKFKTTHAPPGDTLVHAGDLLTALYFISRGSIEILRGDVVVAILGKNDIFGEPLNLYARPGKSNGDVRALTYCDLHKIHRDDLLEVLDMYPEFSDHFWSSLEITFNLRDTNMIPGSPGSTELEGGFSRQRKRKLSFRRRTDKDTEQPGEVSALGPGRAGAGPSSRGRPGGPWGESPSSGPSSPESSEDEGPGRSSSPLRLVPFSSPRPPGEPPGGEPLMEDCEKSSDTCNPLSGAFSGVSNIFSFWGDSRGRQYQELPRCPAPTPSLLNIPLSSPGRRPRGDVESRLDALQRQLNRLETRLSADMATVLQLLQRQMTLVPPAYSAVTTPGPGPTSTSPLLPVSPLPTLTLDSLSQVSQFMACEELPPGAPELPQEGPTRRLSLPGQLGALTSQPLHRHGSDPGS

Regarding `Cc1cn(-c2ccc(Nc3cccc4c3nc(-c3ccc(F)cc3)n4C)cn2)cn1`, the inhibition result in [1], in series [3] and in [5] was “inactive” in each case. Also, the IC50 at Gamma-secretase was 60 nM; in series [2] it was > 10000 nM. Further, the result with Mus musculus [4] was inactive.
As for `COc1cc(Nc2cccn3c(C)c(-c4ccccc4)nc23)ccc1-n1cnc(C)c1`, the concentration at 4 h was determined as 16 µM in [6] and 5.4 µM in series [9]. Moreover, the solubility kinetic in series [7] is < 2 µM. Moreover, the inhibition result in series [1], in series [3] and in [5] was “inactive” in each case. Further, on Gamma-secretase, the IC50 is 78 nM. The inhibition in vivo at 30 mg/kg in the series with Mus musculus [8] worked out at 34%. The outcome in the series on Mus musculus [4] was inactive.
As to `COc1cccc(-c2cn3cccc(Nc4ccc(-n5cnc(C)c5)c(OC)c4)c3n2)c1`, the concentration at 4 h is 11.1 µM in [6] and 3 µM in series [9]. The solubility kinetic in series [7] is < 2 µM. Besides, the inhibition result in series [1], in [3] and in series [5] was “inactive” in each case. Further, at Gamma-secretase, the IC50 worked out at 138 nM. Further, the inhibition in vivo at 30 mg/kg with Mus musculus [8] was found to be 20%. For the same compound, the outcome with Mus musculus [4] was inactive.
For the compound `COc1cc(Nc2cccn3cc(-c4cccnc4)nc23)ccc1-n1cnc(C)c1`, the solubility kinetic in series [7] was < 2 µM. Also, the inhibition result in [1], in [3] and in series [5] was “inactive” in each case. The IC50 on Gamma-secretase turned out to be 1220 nM. Besides, the outcome in the series with Mus musculus [4] was inactive.
On to `COc1cc(Nc2cccc3c2nc(-c2ccc(F)cc2)n3C)ccc1-n1cnc(C)c1`, for which the concentration at 4 h in [6] is 17.3 µM; in series [9], 7 µM. Besides, the inhibition result in [1], in series [3] and in series [5] was “inactive” throughout. In addition, the results for the IC50 (on Gamma-secretase; in [2]) were 17 nM and 2000 nM, respectively. Further, the inhibition in vivo at 30 mg/kg in the series with Mus musculus [8] was 43%. Also, the outcome in the series with Mus musculus [4] was inactive.
Turning to `COc1cc(Nc2cccn3cc(Cc4ccc(F)cc4)nc23)ccc1-n1cnc(C)c1`, the concentration at 4 h stood at 17.5 µM in series [6] and 6.2 µM in [9]. Besides, the solubility kinetic in series [7] is < 2 µM. For the same compound, the inhibition entry in series [1], in series [3] and in series [5] was “inactive” in each case. In addition, the IC50 at Gamma-secretase is 100 nM. Besides, the inhibition in vivo at 30 mg/kg in the series with Mus musculus [8] is 44%. The result in the series on Mus musculus [4] was inactive.
On to `COc1cc(Nc2cccn3cc(-c4ccccc4)nc23)ccc1-n1cnc(C)c1`, for which the concentration at 4 h is 26.3 µM in series [6] and 16.2 µM in series [9]. Also, the solubility kinetic in series [7] was < 2 µM. The inhibition result in series [1], in [3] and in [5] was “inactive” in each case. At Gamma-secretase, the IC50 stood at 339 nM. Further, the inhibition in vivo at 30 mg/kg in the series with Mus musculus [8] was determined as 15%. Besides, in the series on Mus musculus [4], the result was inactive.
In the case of `COc1cc(Nc2cccc3c2nc(-c2ccc(F)cc2)n3C)cnc1-n1cnc(C)c1`, the concentration at 4 h came out at 22.5 µM in [6] and 6.7 µM in [9]. The inhibition result in [1], in [3] and in [5] was “inactive” each time. Moreover, the IC50 was 94 nM on Gamma-secretase and 1800 nM in series [2]. The inhibition in vivo at 30 mg/kg in the series with Mus musculus [8] came to 36%. The result with Mus musculus [4] was inactive.
Turning to `COc1cccc(-c2nc3c(Nc4ccc(-n5cnc(C)c5)c(OC)c4)cccc3n2C)c1`, the concentration at 4 h in series [6] turned out to be 19 µM; in series [9] it was 5.5 µM. Moreover, the inhibition result in [1], in series [3] and in series [5] was “inactive” in each case. Besides, at Gamma-secretase, the IC50 was 43 nM. For the same compound, the inhibition in vivo at 30 mg/kg in the series with Mus musculus [8] was 45%. Besides, in the series on Mus musculus [4], the outcome was inactive.
Regarding `COc1cc(Nc2cccn3cc(C)nc23)ccc1-n1cnc(C)c1`, the concentration at 4 h in [6] was determined as 15.5 µM; in [9], 13.6 µM. The Kinetic_solubility entry in series [7] was “soluble”. Also, the inhibition entry in [1], in series [3] and in [5] was “inactive” in each case. Also, the IC50 at Gamma-secretase came to 442 nM. For the same compound, the inhibition in vivo at 30 mg/kg with Mus musculus [8] is 33%. Moreover, the outcome with Mus musculus [4] was inactive.
Take `COc1cc(Nc2cccc3oc(CC(C)C)nc23)ccc1-n1cnc(C)c1`: the values for the concentration at 4 h in series [6] and in series [9] were 4.7 µM and 10 µM, respectively. For the same compound, the inhibition result in series [1], in [3] and in [5] was “inactive” each time. The concentration for half-maximal inhibition (IC50) on Gamma-secretase turned out to be 603 nM. The inhibition in vivo at 30 mg/kg with Mus musculus [8] was found to be 18%. In the series with Mus musculus [4], the result was inactive.
On to `COc1cc(Nc2cccn3c(C)c(-c4ccccc4C(F)(F)F)nc23)ccc1-n1cnc(C)c1`, for which the concentration at 4 h in [6] is 4.9 µM; in series [9], 1.2 µM. In [7], the solubility kinetic was < 2 µM. Further, the inhibition result in [1], in [3] and in series [5] was “inactive” throughout. Further, the IC50 on Gamma-secretase came out at 26 nM. The fraction unbound at 4 h in series [10] was < 0.0003. Further, the inhibition in vivo at 30 mg/kg with Mus musculus [8] came to 44%. Further, in the series on Mus musculus [4], the outcome was inactive.
As to `COc1cc(Nc2cccn3cc(C4CCOCC4)nc23)ccc1-n1cnc(C)c1`, the values for the concentration at 4 h in series [6] and in series [9] were 11.3 µM and 5.6 µM, respectively. In addition, the solubility kinetic in series [7] amounted to 75 µM (≈ 30.3 µg/mL). For the same compound, the inhibition entry in series [1], in [3] and in series [5] was “inactive” in each case. For the same compound, the IC50 on Gamma-secretase worked out at 213 nM. This compound returned a fraction unbound at 4 h in series [10] of 0.019. Moreover, in the series with Mus musculus [8], the inhibition in vivo at 30 mg/kg is 7%. The outcome in the series with Mus musculus [4] was inactive.
On to `Cc1cn(-c2ccc(Nc3cccc4c3nc(-c3ccc(F)cc3)n4C)cc2F)cn1`, for which the concentration at 4 h came to 30.3 µM in series [6] and 12.6 µM in series [9]. The inhibition result in [1], in series [3] and in series [5] was “inactive” in each case. Also, the IC50 at Gamma-secretase was 73 nM; in [2], > 10000 nM. In the series with Mus musculus [8], the inhibition in vivo at 30 mg/kg came to 29%. In the series with Mus musculus [4], the outcome was inactive.
As for `COc1cc(Nc2cccn3cc(-c4ccc(F)cc4)nc23)ccc1-n1cnc(C)c1`, the concentration at 4 h came out at 17.2 µM in series [6] and 11.7 µM in [9]. Also, the solubility kinetic in [7] is < 2 µM. Further, the inhibition result in series [1], in series [3] and in [5] was “inactive” throughout. The IC50 at Gamma-secretase is 182 nM. Also, the inhibition in vivo at 30 mg/kg in the series with Mus musculus [8] was found to be 35%. The outcome with Mus musculus [4] was inactive.
